Only some compounds are listed: those with a hit (about 3.5% of all), similar ones and a draw of the others.
MrgX1 antag – antagonists of human MrgX1 receptor, primary screen, HEK293 cells, Fluo-4 calcium flux | AID 588676, 2011 | Mas-related G-protein coupled receptor member X1 (Homo sapiens), Q96LB2 | B-score at 10 µM | 1.3% of 310,000 active | BAM8-22 antagonism; hits give low values;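 active = calcium-response B-score plate-corrected more than 3 library SD below zero, starting fluorescence within 5 deviations, no agonist response on first addition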;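 note: peak minus trough fluorescence over baseline after final BAM8-22 challenge near maximal dose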
Target sequence (Q96LB2 whole entry, looked up): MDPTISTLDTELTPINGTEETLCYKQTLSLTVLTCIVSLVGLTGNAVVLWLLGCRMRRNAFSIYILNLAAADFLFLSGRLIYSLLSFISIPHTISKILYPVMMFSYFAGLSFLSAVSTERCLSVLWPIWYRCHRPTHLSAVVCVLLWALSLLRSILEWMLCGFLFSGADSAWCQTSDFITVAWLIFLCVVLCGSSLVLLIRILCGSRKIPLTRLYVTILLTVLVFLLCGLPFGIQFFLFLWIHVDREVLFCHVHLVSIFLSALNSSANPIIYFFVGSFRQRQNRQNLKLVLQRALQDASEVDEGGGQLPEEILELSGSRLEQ
RGS4 pot – RGS4 potentiators or activators, primary screen, cell-based, HEK293 M3R inducible RGS4, calcium flux; carbachol calcium flux Fluo4; hits give low values; B-score at 10 µM; 0.92% of 310,000 active; AID 463111, 2010;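 active = B-score of the integrated calcium signal more than 4 SD below the library mean, with starting fluorescence not abnormally high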;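 note: negative B-score means reduced calcium response which marks RGS4 activation or potentiation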
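Assay system: Inducible-RGS4 HEK293 cells carrying M3 receptor | Schedule: Compound preincubation 20 min at room temperature before agonist | Signal: Kinetic calcium fluorescence imaging with Fluo4-AM dye, 2 µM | Read-out basis: B score from integrated fluorescence ratio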
RGS4 block – RGS4 inhibitors, primary screen, cell-based, HEK293 M3R inducible RGS4, calcium flux; Regulator of G-protein signaling 4 (Homo sapiens), P49798; Fluo-4 calcium flux; hits give high values; triggered by carbachol at its EC20; B-score at 10 µM; 0.45% of 310,000 active;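 active = B-score, a plate-corrected calcium signal, over three deviations above library mean, with baseline fluorescence within five deviations of library mean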;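 note: RGS4 expression induced by doxycycline in cells with stable M3 receptor; B-score is computed from the integrated fluorescence ratio over baseline after carbachol; higher B-score means a larger calcium signal and so more RGS4 inhibition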
Target sequence (P49798 whole entry, looked up): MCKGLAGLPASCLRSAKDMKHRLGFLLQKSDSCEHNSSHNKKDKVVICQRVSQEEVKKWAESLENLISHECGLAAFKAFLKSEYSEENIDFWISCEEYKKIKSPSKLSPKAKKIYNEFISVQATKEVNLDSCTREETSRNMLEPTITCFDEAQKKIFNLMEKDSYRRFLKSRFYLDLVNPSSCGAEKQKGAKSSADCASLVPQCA
MrgX1 PAM – positive allosteric modulators of MrgX1, primary screen, HEK293 cells, Fluo-4 calcium flux. Mas-related G-protein coupled receptor member X1 (Homo sapiens), Q96LB2. AID 588675, 2011. B-score at 10 µM. FDSS; hits give high values. 0.63% of 310,000 active;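 active = plate-corrected calcium response at least 3 library SD above typical, normal starting fluorescence, not activating the receptor alone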;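 note: compound read alongside a low EC10 to EC30 dose of BAM8-22 agonist; peak minus trough fluorescence over baseline measured at the second addition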
MrgX1 ag – agonists of human MrgX1 receptor, primary screen, HEK293 cells, Fluo-4 calcium flux. B-score at 10 µM. Mas-related G-protein coupled receptor member X1 (Homo sapiens), Q96LB2. 0.44% of 310,000 active. Fluo-4 calcium fluorescence, agonist mode; hits give high values;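 active = calcium response B-score plate-corrected fluorescence ratio at least 3 library SD, with starting fluorescence B-score inside 5 SD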
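Material: MrgX1-expressing HEK293 cells / Dosing: compound as first of three additions / Incubation: overnight seeding, then 1 h dark dye loading / Signal: Fluo-4 NW calcium fluorescence / Evaluation: B-scored fluorescence response ratio / Benchmarks: positive and negative control wells on each plate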
RGS4 act valid – reduced carbachol calcium response, RGS4-induced M3R cells, confirmation, RGS4 activator project, cell-based, HEK293 M3R/RGS4 inducible, calcium flux, duplicate; shares compounds with RGS4 pot; carbachol calcium flux Fluo4; inhibition, % at 10 µM; 89% of 1,100 active; AID 602282, 2012;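 active = inhibition above 3 SD of the buffer control wells, cut at about 41% in these data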;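 note: signal is the integrated peak-minus-minimum Fluo4 fluorescence over baseline ratio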
M3R Ca counter – counter-screen for RGS4 activators: effect in non-induced cells; shares compounds with RGS4 pot; AID 602283; 82% of 1,100 active; HEK293 M3R non-induced RGS4, Fluo4 calcium flux; after carbachol challenge at its EC90; inhibition, % at 10 µM;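 active = inhibition exceeding 3 SD of buffer-only control wells, cut at about 26% in these data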;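 note: percent drop in integrated peak-minus-baseline over baseline Fluo4 ratio after carbachol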
Each line names hits and unclear results; the compound was inactive in the other large screens (follow-up assays come after a bar, where shown).

CCOC(=O)c1cc2sccc2n1CCCN1C(=O)c2ccccc2C1=O	RGS4 pot -7.9 | RGS4 act valid 73 | M3R Ca counter 84
Cc1[nH]nc2c1C(c1ccc(F)cc1)C1=C(CC(C)(C)CC1=O)N2 (stereo not given)	RGS4 pot -9.7 | RGS4 act valid inactive | M3R Ca counter inactive
CC(=O)c1cc2ccc(O)cc2oc1=O	none
O=C(CN1CCN(S(=O)(=O)c2ccc(Br)cc2)CC1)c1ccc(O)c(O)c1	none
COc1cccc(CNC(=O)CCC2CCCN(c3cc(C)nc(N(C)C)n3)C2)c1 (stereo not given)	RGS4 pot -11 | RGS4 act valid 90 | M3R Ca counter 72
OC1(C#CCCN2CCCCC2)c2ccccc2-c2ccccc21	RGS4 pot -8.7 | RGS4 act valid 92 | M3R Ca counter 60
Cc1c2ccccc2nc2ccccc12	none
CCN(CC(=O)Nc1ccccc1OC)C(=O)c1cc(-c2ccccc2)nn1-c1ccccc1	RGS4 pot -7.85 | RGS4 act valid 92.0 | M3R Ca counter 66.8
CC1(C)CC(=O)C=C(NCc2cccc(C(F)(F)F)c2)C1	RGS4 pot -8.7 | RGS4 act valid inactive | M3R Ca counter inactive
CCN(CC(=O)Nc1c(F)cccc1F)C(=O)c1cc(-c2cccs2)nn1-c1ccccc1	RGS4 pot -9.39 | RGS4 act valid 52.5 | M3R Ca counter 83.8
CN(C)CC/C=C1/c2ccccc2Sc2ccc(Cl)cc21	RGS4 pot -9.46 | RGS4 act valid 93.5 | M3R Ca counter 95.8
CC(=O)Nc1ccc(SCCC2CCCCN2C)cc1 (stereo not given)	none
COc1cc(C(=O)Oc2cccc(Nc3ncnc4ccccc34)c2)cc(OC)c1OC	RGS4 pot -12 | RGS4 act valid 92 | M3R Ca counter 80
Cc1[nH]n(-c2ccc([N+](=O)[O-])cc2)c(=O)c1C=NCCc1c(C)[nH]c2ccccc12	none
CC(C)NS(=O)(=O)c1ccc(NC(=O)C(C)Oc2ccc(C(=O)c3ccccc3)cc2)cc1 (stereo not given)	MrgX1 antag -8.6, RGS4 pot -7.7 | RGS4 act valid 70 | M3R Ca counter 74
COc1cc(F)ccc1S(=O)(=O)N1CCN(c2ccccc2)CC1	none
CCN1C(=O)N/C(=C/c2ccc(C)o2)C1=O	none
Cc1ccnc(Nc2nc(-c3ccc(F)cc3)cs2)c1	RGS4 pot -8.8 | RGS4 act valid 92 | M3R Ca counter 74
CCOC(=O)CC(NC(=O)CCS(=O)(=O)c1ccc2c(c1)n(C)c(=O)c(=O)n2C)c1ccc(C)cc1 (stereo not given)	none
CN(CCN(C)C(C)(C)C)C(=O)C(c1ccccc1)c1ccccc1	RGS4 pot -12 | RGS4 act valid 94 | M3R Ca counter 75
CCSc1nc2sc3c(c2c(=O)n1-c1ccccc1)CCN(C(C)C)C3	RGS4 pot -7.88 | RGS4 act valid 64.5 | M3R Ca counter inactive
COC(=O)c1ccc(OC)c(CSc2nnc(-c3ccc(C(C)(C)C)cc3)o2)c1	RGS4 pot -7.9 | RGS4 act valid 58 | M3R Ca counter 84
Cc1ccc(-c2nc3ccccn3c2Nc2ccccc2)o1	none
CC(C)CCN1C(Nc2ccccc2)=NC[C@@H]1CC(C)C	none
COc1ccc2c(c1)C=C(CN1CCC(CO)(CCc3ccccc3)CC1)CO2	RGS4 pot -8 | RGS4 act valid 80 | M3R Ca counter 84
COc1ccc(Cl)cc1NC(=O)CN(C)C(=O)Cc1ccc2c(c1)CCC2	none
Cc1ccc(CNC(=O)c2cc3c(C)nc4ccccc4c3o2)cc1	none
O=[N+]([O-])c1ccc(OCCO)nc1	none
COc1cc(-c2noc(CCCC(=O)NCc3ccccc3)n2)cc(OC)c1OC	none
CCOC(=O)C1CCCN(C(=O)c2ccc3nc(-c4cccc(OC)c4)oc3c2)C1 (stereo not given)	RGS4 pot -8.7 | RGS4 act valid 54 | M3R Ca counter 84
Cc1c(C(=O)NCc2ccccn2)oc2ccccc12	none
Oc1ccc(Nc2nc(N3CCCC3)c3ccccc3n2)cc1	RGS4 pot -8.2 | RGS4 act valid 91 | M3R Ca counter 65
CCOC(=O)C1=C(CC)Nc2ccccc2N=C1NC(=O)c1oc2ccccc2c1C	RGS4 pot -12 | RGS4 act valid 84 | M3R Ca counter 52
CCn1cnc2cc(NCc3ccc(OC)cc3)ccc21	none
COc1ccc(S(=O)(=O)N2CCN(Cc3cccc(F)c3)CC2)cc1	none
c1ccc(N2CCN(c3cnccn3)CC2)nc1	RGS4 pot -8.41 | RGS4 act valid inactive | M3R Ca counter inactive
Fc1ccc(N2CCN(C3=Nc4cccc5cccc3c45)CC2)cc1	RGS4 pot -13 | RGS4 act valid 94 | M3R Ca counter 74
Nc1ccc2nc[nH]c2c1	none
CN(CC(=O)Nc1ccc(Cl)cc1)C(=O)c1cc(-c2cccs2)nn1-c1ccccc1	RGS4 pot -8.52 | RGS4 act valid 87.5 | M3R Ca counter 41.8
Cc1ccnc(NS(=O)(=O)c2cc(-c3cc(C)no3)ccc2C(C)C)c1	none
COCCOC(=O)c1c(C)oc2ccc(OC(=O)c3c(OC)cccc3OC)cc12	RGS4 pot -7.7 | RGS4 act valid 93 | M3R Ca counter 57
COc1ccc(OS(=O)(=O)c2c(C)noc2C)cc1	RGS4 pot -9.31 | RGS4 act valid 84.0 | M3R Ca counter 41.3
CCOC(=O)c1ccc(NC(=S)N2CCCC(C)C2)cc1 (stereo not given)	RGS4 pot -8.9 | RGS4 act valid 79 | M3R Ca counter 26
COC(=O)CNC(=O)COC(=O)/C=C/c1ccccc1[N+](=O)[O-]	none
CS(=O)(=O)N1CCC(C(=O)Nc2ccc(F)c(Cl)c2)CC1	RGS4 pot -8.42 | RGS4 act valid inactive | M3R Ca counter inactive
Cc1ncc(CO)c2c1Oc1nc(-c3ccccc3F)nc(SCC(=O)N(C)c3ccccc3)c1C2	none
CCc1ccc(OCC(=O)N2CCN=C2c2ccccc2)cc1	RGS4 pot -8.6 | RGS4 act valid inactive | M3R Ca counter inactive
COc1ccc(N=Cc2c(OC)ccc3ccccc23)cc1	none
N#Cc1ccsc1NC(=O)COC(=O)c1cc2ccccc2cc1O	none
